Laboratory results as given in ChEMBL document CHEMBL2203169, “Effect of allyl sulfides from garlic essential oil on intracellular ca2+ levels in renal tubular cells” (J Nat Prod, 2012).
Activity calls are given as the source filed them. The rule behind the calls is not given here.

Legend:
[1] = system: MDCK; assay: Induction of intracellular calcium level in MDCK cells assessed as net peak value at 10 uM by Fura-2 in calcium free medium; format: functional, Canis lupus familiaris
Outline: (§1)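 Fura-2-loaded MDCK suspension (0.5 million cells/mL) in Ca2+-free medium, where CaCl2 was replaced by 0.1 mM EGTA; 25 °C, stirred cuvette. Signals recorded at 340/380 nm excitation and 510 nm emission every 1 s. Store depletion used 1 μM thapsigargin, applied before compound or after 220 s compound preincubation. Phospholipase C tests used 10 μM ATP and 2 μM U73122. [Ca2+]i calculated with Kd 155 nM. Means ± SEM, n = 5.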

[2] = system: MDCK; assay: Induction of intracellular calcium level in MDCK cells at 10 uM by Fura-2 in calcium free medium in presence of 10 uM U73343 inactive analogue of U73122 phospholipase C inhibitor; format: functional, cell-based; settings: Canis lupus familiaris
Outline: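 MDCK cells were trypsinized, recovered 1 h, then loaded with 2 μM fura-2/AM for 30 min at 25 °C. They were read in a stirred cuvette at 25 °C (0.5 million cells/mL) in Ca2+-free medium with 0.1 mM EGTA in place of CaCl2. Ex 340/380 nm, em 510 nm, 1 s intervals. Pretreatment was 2 μM U73122 or 10 μM U73343 before ATP. Kd 155 nM; n=5.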

[3] = system: MDCK; assay: Induction of intracellular calcium level in MDCK cells at 100 uM by Fura-2 in calcium free medium in presence of phospholipase C inhibitor U73122; settings: Canis lupus familiaris
[4] = system: MDCK; assay: Cell cycle arrest in MDCK cells assessed as accumulation at S phase at 100 uM after 16 hrs by flow cytometric analysis (reference value: 24.5%); format: functional, Canis lupus familiaris
[5] = system: MDCK; assay: Induction of intracellular calcium level in MDCK cells at 100 uM by Fura-2 in presence of calcium and 2 uM GF109203 X acetate protein kinase C inhibitor; format: functional, cell-based; settings: Canis lupus familiaris
Outline: (§2)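 Fura-2-loaded MDCK cells in Ca2+-containing medium (2 mM CaCl2, pH 7.4) at 25 °C, pretreated with 10 nM phorbol myristate acetate or 2 μM GF109203X before 100 μM compound. [Ca2+]i was read from the 340/380 nm fura-2 ratio. n = 5.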

[6] = system: MDCK; assay: Induction of intracellular calcium level in MDCK cells assessed as sustained phase at 100 uM within 250 secs by Fura-2 in presence of extracellular calcium; format: functional, cell-based; settings: Canis lupus familiaris
Outline: (§3)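 Trypsinized cells recovered 1 h, then loaded with 2 μM fura-2/AM for 30 min at 25 °C. Cells washed and resuspended in Ca2+-containing medium (2 mM CaCl2, 2 mM HEPES, pH 7.4); 0.5 million cells/mL in a stirred cuvette at 25 °C. Compound added at 30 s and recorded to 250 s. Excitation at 340/380 nm, emission at 510 nm. Calibration used Triton X-100 then 10 mM EGTA; Kd 155 nM. n = 5.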

[7] = system: MDCK; assay: Induction of intracellular calcium level in MDCK cells at 100 uM by Fura-2 in presence of calcium and 1 uM nicardipine L-type calcium channel blocker; format: functional, cell-based; settings: Canis lupus familiaris
Outline: (§4)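 Fura-2-loaded MDCK cells in Ca2+-containing medium at 25 °C, pretreated 1 min with the 1 μM L-type blocker before 100 μM compound was added at 30 s. Response taken as net area under the [Ca2+]i curve from 30 to 250 s, expressed as percent of unblocked control. Means ± SEM of five experiments.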

[8] = system: MDCK; assay: Induction of intracellular calcium level in MDCK cells at 100 uM preincubated 220 secs by Fura-2 in calcium free medium in presence of endoplasmic reticulum Ca2+-ATPase inhibitor thapsigargin; format: functional, cell-based; settings: Canis lupus familiaris; outline: as §1
[9] = system: MDCK; assay: Induction of intracellular calcium level in MDCK cells assessed as rise in fura-2 340/380 excitation signal ratio at 100 uM treated at 30 secs by Fura-2 in presence of extracellular calcium; format: functional, cell-based; settings: Canis lupus familiaris; outline: as §3
[10] = system: MDCK; assay: Cell cycle arrest in MDCK cells assessed as accumulation at G2/M phase at 100 uM after 16 hrs by flow cytometric analysis (reference value: 19.8%); format: functional, Canis lupus familiaris
[11] = system: MDCK; assay: Induction of intracellular calcium level in MDCK cells at 100 uM assessed as calcium influx by Fura-2 in presence of calcium and 1 uM diltiazem L-type calcium channel blocker; format: functional, cell-based; settings: Canis lupus familiaris; outline: as §4
[12] = system: MDCK; assay: Cell cycle arrest in MDCK cells assessed as accumulation at G1 phase at 100 uM after 16 hrs by flow cytometric analysis (reference value: 55.7%); format: functional, Canis lupus familiaris
[13] = system: MDCK; assay: Induction of intracellular calcium level in MDCK cells at 100 uM assessed as calcium influx by Fura-2 in presence of calcium and 1 uM verapamil L-type calcium channel blocker; format: functional, cell-based; settings: Canis lupus familiaris; outline: as §4
[14] = system: MDCK; assay: Induction of intracellular calcium level in MDCK cells at 25 to 100 uM by Fura-2 in presence of extracellular calcium; format: functional, cell-based; settings: Canis lupus familiaris; outline: as §3
[15] = system: MDCK; assay: Cell cycle arrest in MDCK cells assessed as accumulation at subG1 phase at 100 uM after 16 hrs by flow cytometric analysis (reference value: 0.5%); format: functional, Canis lupus familiaris
[16] = system: MDCK; assay: Induction of intracellular calcium level in MDCK cells at 100 uM by Fura-2 in calcium free medium in presence of endoplasmic reticulum Ca2+-ATPase inhibitor thapsigargin; format: functional, cell-based; settings: Canis lupus familiaris; outline: as §1
[17] = system: MDCK; assay: Induction of intracellular calcium level in MDCK cells at 1 uM by Fura-2 in presence of extracellular calcium; settings: Canis lupus familiaris
[18] = system: MDCK; assay: Induction of intracellular calcium level in MDCK cells at 100 uM by Fura-2 in presence of calcium and 10 nM phorbol myristate acetate protein kinase C activator; format: functional, cell-based; settings: Canis lupus familiaris; outline: as §2
[19] = system: MDCK; assay: Cytotoxicity against MDCK cells assessed as decrease in cell viability after 16 hrs by tetrazolium salt WST-1 assay; format: functional, cell-based; settings: Canis lupus familiaris
Outline: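 MDCK cells plated at 1 × 10^4 per well and grown 24 h to 70% confluence, then exposed 16 h to compound (0–2 mM range). Cells washed, then incubated 2 h at 37 °C with WST-1; absorbance read at 450 nm. Values expressed as percent of vehicle control (0.1% DMSO). n = 5.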

[20] = system: MDCK; assay: Induction of intracellular calcium level in MDCK cells at 50 uM by Fura-2 in presence of calcium relative to diallyl trisulfide; format: functional

Row | Structure (SMILES) | Activity [3] | Activity [4] | Activity [10] | Activity [12] | Activity [15] | IC50 [19] | Activity [19] | other results
1 | Nc1ncnc2c1ncn2[C@@H]1O[C@H](COP(=O)(O)OP(=O)(O)OP(=O)(O)O)[C@@H](O)[C@H]1O [ADENOSINE TRIPHOSPHATE] | inactive |  |  |  |  |  |  | Activity [1]: 132 nM; Activity [2]: Active
2 | C=CCSSSCC=C [ALLITRIDIN] | Active | 34.6% | 38.6% | 26.8% | 33.1% | 50 µM |  | Activity [5]: Active; Activity [6]: Active; Activity [7]: inactive; Activity [8]: inactive; Activity [9]: Active; Activity [11]: Active; Activity [13]: Active; Activity [14]: Dose-dependent effect; Activity [16]: inactive; Activity [17]: inactive; Activity [18]: Active
3 | C=CCSCC=C [DIALLYL SULFIDE] |  | 27.7% | 19% | 53.3% | 1.1% | 3260 µM | Dose-dependent effect | Activity ([20]; Canis lupus familiaris): inactive
4 | C=CCSSCC=C [DIALLYLDISULFIDE] |  | 26.8% | 20% | 53.3% | 7.1% | 1820 µM | Dose-dependent effect | Activity [20]: 45.6%
